Source: PMC5909786 (Drug Design, Development and Therapy, 2018)

Columns and labels:
[1] = test system: Raji cells; assay: In vitro cytotoxicity; type: cell-based, human; settings: Raji cells versus Raji/VCR cells, MTT, 72 hours
[2] = In vivo tissue distribution; set-up: species or system Raji/VCR cell bearing BALB/c nude mice; settings: 10 mg/kg of VCR intravenous
[3] = test system: Raji/VCR cell bearing BALB/c nude mice; assay: In vivo antitumor activity; settings: 10 mg/kg of VCR intravenously twice a week for 3 weeks, n=6
[4] = Systemic toxicity; type: in vivo, BALB/c nude mice; settings: tumor-bearing mice, after 3 weeks of administration
In short: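 BALB/c nude mice (4–6 weeks, 18–22 g) carried subcutaneous right-flank xenografts of vincristine-resistant Raji cells (5×10^7 cells in 100 μL PBS). Mice were randomised into groups of six and dosed intravenously twice a week for 3 weeks with PBS control or test formulations (10 mg/kg drug). Body weight was recorded as a systemic toxicity read-out.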

## CC[C@]1(O)C[C@H]2CN(CCc3c([nH]c4ccccc34)[C@@](C(=O)OC)(c3cc4c(cc3OC)N(C=O)[C@H]3[C@@](O)(C(=O)OC)[C@H](OC(C)=O)[C@]5(CC)C=CCN6CC[C@]43[C@@H]65)C2)C1 [Free VCR, vincristine]
[1]
  In vitro cytotoxicity (in words): higher cytotoxicity in Raji cells than Raji/VCR cells
[2]
  Drug distribution over time (in words): rapidly reached a high level during the first few hours and reduced over time
[3]
  Tumor volume / tumor growth (in words): not statistically different from the negative control
[4]
  Body weight (in words): reduction in body weight
